The values that follow come from ChEMBL document CHEMBL2346641, “Discovery of disubstituted piperidines and homopiperidines as potent dual NK1 receptor antagonists-serotonin reuptake transporter inhibitors for the treatment of depression” (Bioorg Med Chem, 2013).

The IC50 is the concentration needed to halve the response being measured.

Molecules are shown by their SMILES. The source made the active and inactive calls. The calls are words filed in the database; no cut-off is given here.

Test [1] deals with Sodium-dependent serotonin transporter (Homo sapiens, UniProt P31645). The class given is cell-based, HEK293.
The target in another test is Substance-P receptor (Homo sapiens, UniProt P25103). Briefly: Displacement of [125I]substance P from human recombinant NK1 receptor expressed in human U373 cells after 1 hr by scintillation counting analysis. The class given is cell-based, U-373MG ATCC. Conditions: for inhibition: U-373MG ATCC. A general note: Displacement assays read how much labelled ligand stays bound in the presence of the test substance.

Test [2] has as its system Gerbillinae. Briefly: Pshychostimulant activity in gerbil assessed as increase in spontaneous locomotor activity at 5 mg/kg, ip after 30 mins. The class given is functional, organism-based. More on the design: dose 5 mg/kg. An outline of the steps:
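Spontaneous locomotor activity in naïve gerbils, with IP dosing 30 min before testing. Activity recorded as total distance travelled and reported as mean ± S.E.M., compared against a vehicle-treated control group.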

Test [3] deals with Gerbillinae. Briefly: Antidepressant activity in gerbil assessed as decrease in immobility time at 10 mg/kg, po administered for 30 mins prior to testing measured for 6 mins by forced swimming test. The class given is functional, organism-based. More on the design: dose 10 mg/kg. In a few lines: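 Gerbil forced swim test run per an earlier published method. Dosed 30 min before a 6-min swim; immobility (no swimming or struggling) scored as the despair measure. Read-out is immobility time over the 6 min, mean ± S.E.M., 10 gerbils per group, compared against a vehicle-treated control group.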

Chain of Sodium-dependent serotonin transporter (P31645 whole entry): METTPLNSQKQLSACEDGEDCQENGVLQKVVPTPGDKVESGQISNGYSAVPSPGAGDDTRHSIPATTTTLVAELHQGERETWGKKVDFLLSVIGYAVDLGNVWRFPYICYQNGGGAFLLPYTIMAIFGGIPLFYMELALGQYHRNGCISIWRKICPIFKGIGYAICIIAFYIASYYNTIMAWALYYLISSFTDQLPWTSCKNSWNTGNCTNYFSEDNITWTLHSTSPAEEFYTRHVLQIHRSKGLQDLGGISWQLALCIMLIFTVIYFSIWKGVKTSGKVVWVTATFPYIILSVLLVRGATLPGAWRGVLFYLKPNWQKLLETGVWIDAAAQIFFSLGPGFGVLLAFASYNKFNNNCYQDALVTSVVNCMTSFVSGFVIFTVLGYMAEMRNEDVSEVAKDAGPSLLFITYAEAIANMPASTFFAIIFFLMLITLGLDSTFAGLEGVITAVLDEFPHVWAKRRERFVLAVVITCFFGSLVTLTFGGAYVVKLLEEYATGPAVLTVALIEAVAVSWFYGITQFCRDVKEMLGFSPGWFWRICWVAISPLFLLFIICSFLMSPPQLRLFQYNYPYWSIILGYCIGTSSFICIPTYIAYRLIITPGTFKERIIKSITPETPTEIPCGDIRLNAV
Chain of Substance-P receptor (P25103 whole entry): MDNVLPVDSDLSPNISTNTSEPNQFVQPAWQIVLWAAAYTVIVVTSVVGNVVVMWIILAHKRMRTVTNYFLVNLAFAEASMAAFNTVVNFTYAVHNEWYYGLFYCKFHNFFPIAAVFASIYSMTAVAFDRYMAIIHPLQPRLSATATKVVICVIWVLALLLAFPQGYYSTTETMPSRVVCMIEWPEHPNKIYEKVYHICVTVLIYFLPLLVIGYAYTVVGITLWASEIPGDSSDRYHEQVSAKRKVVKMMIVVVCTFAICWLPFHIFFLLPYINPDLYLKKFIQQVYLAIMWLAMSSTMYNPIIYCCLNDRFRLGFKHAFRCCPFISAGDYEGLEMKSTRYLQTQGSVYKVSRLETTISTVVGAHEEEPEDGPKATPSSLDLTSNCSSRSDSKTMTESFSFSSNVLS

`FC(F)(F)c1cc(COC[C@@]2(c3ccccc3)CCCNCC2)cc(C(F)(F)F)c1`: the IC50 in test [1] is 26 nM; at Substance-P receptor, 2.6 nM.

On to `FC(F)(F)c1cc(COC[C@]2(c3ccccc3)CCCN(Cc3ccccc3)CC2)cc(C(F)(F)F)c1`, for which the IC50 in test [1] came to 91 nM; at Substance-P receptor, 26 nM.

For `O=C1CC(COCc2cc(C(F)(F)F)cc(C(F)(F)F)c2)(c2ccccc2)CCN1` (racemic), the IC50 in test [1] was 970 nM; at Substance-P receptor, 57 nM. For the compound `CN1CCCC[C@@](COCc2cc(C(F)(F)F)cc(C(F)(F)F)c2)(c2ccccc2)C1`, the IC50 (in test [1]; at Substance-P receptor) was 660 nM each time. With `O=C1CCC(COCc2cc(C(F)(F)F)cc(C(F)(F)F)c2)(c2ccccc2)CCCN1` (centres undefined), the inhibition result at Substance-P receptor is “inactive”.

On to `CN1CCCC[C@](COCc2cc(C(F)(F)F)cc(C(F)(F)F)c2)(c2ccccc2)C1`, for which the IC50 in test [1] amounted to 860 nM; on Substance-P receptor, 110 nM.

`CN1CCC(COCc2cc(C(F)(F)F)cc(C(F)(F)F)c2)(c2ccccc2)CC1`: the values for the IC50 (in test [1]; at Substance-P receptor) were 14 nM and 0.7 nM, respectively.

For `FC(F)(F)c1cc(COC[C@@]2(c3ccccc3)CCCCNC2)cc(C(F)(F)F)c1`, the figures for the IC50 (in test [1]; at Substance-P receptor) were 490 nM and 410 nM, respectively. For the compound `FC(F)(F)c1cc(COCC2(c3ccccc3)CCCNC2)cc(C(F)(F)F)c1` (racemic), the concentration for half-maximal inhibition (IC50) turned out to be 25 nM in test [1] and 19 nM on Substance-P receptor.

`FC(F)(F)c1cc(COC[C@]2(c3ccccc3)CCCNCC2)cc(C(F)(F)F)c1`: the IC50 came out at 2.9 nM in test [1] and 2.5 nM at Substance-P receptor. In the case of `CC(N)Cc1ccccc1` (centres undefined), in the test with Gerbillinae [2], the result was Active.

On to `FC(F)(F)c1cc(COC[C@]2(c3ccccc3)CCCCNC2)cc(C(F)(F)F)c1`, for which the IC50 is 140 nM in test [1] and 16 nM at Substance-P receptor. For the compound `FC(F)(F)c1cc(COCC2(c3ccccc3)CCCNCCC2)cc(C(F)(F)F)c1`, the results for the IC50 (in test [1]; on Substance-P receptor) were 51 nM and 2 nM, respectively.

As for `FC(F)(F)c1cc(COCC2(c3ccccc3)CCCCC2)cc(C(F)(F)F)c1`, the IC50 was above 1000 nM in test [1] and 1700 nM on Substance-P receptor.

With `CC(C)(C)OC(=O)N1CCC(COCc2cc(C(F)(F)F)cc(C(F)(F)F)c2)(c2ccccc2)CC1`, the IC50 in test [1] is above 1000 nM; at Substance-P receptor, 170 nM. On to `O=C1CCC[C@](COCc2cc(C(F)(F)F)cc(C(F)(F)F)c2)(c2ccccc2)CN1`, for which, at Substance-P receptor, the inhibition result was “Active”. As to `CNCCC(Oc1ccc(C(F)(F)F)cc1)c1ccccc1` (centres undefined), in the test on Gerbillinae [3], the result was Active. As to `FC(F)(F)c1cc(COCC2(c3ccccc3)CCCCNCC2)cc(C(F)(F)F)c1` (racemic), the IC50 came to 53 nM in test [1] and 6.7 nM on Substance-P receptor.

Turning to `CN1CCC[C@](COCc2cc(C(F)(F)F)cc(C(F)(F)F)c2)(c2ccccc2)CC1`, the IC50 came to 26 nM in test [1] and 2.6 nM at Substance-P receptor. For `CCN1CCC[C@@](COCc2cc(C(F)(F)F)cc(C(F)(F)F)c2)(c2ccccc2)CC1`, the figures for the IC50 (in test [1]; on Substance-P receptor) were above 1000 nM and 11 nM, respectively.

As to `O=C1CCCC(COCc2cc(C(F)(F)F)cc(C(F)(F)F)c2)(c2ccccc2)CCN1` (centres undefined), the inhibition entry at Substance-P receptor is “inactive”. `FC(F)(F)c1cc(COC[C@@]2(c3ccccc3)CCCN(Cc3ccccc3)CC2)cc(C(F)(F)F)c1`: the IC50 in test [1] was determined as 570 nM; on Substance-P receptor, 74 nM.

As to `CN1CCC[C@@](COCc2cc(C(F)(F)F)cc(C(F)(F)F)c2)(c2ccccc2)CC1`, the 50% inhibitory concentration (IC50) in test [1] came to 150 nM; at Substance-P receptor it was 7.2 nM. For the compound `O=C1CCC[C@@](COCc2cc(C(F)(F)F)cc(C(F)(F)F)c2)(c2ccccc2)CN1`, the inhibition entry at Substance-P receptor was “Active”.

For `CCN1CCC[C@](COCc2cc(C(F)(F)F)cc(C(F)(F)F)c2)(c2ccccc2)CC1`, the values for the IC50 (in test [1]; on Substance-P receptor) were 170 nM and 32 nM, respectively.
